Measured values from ChEMBL document CHEMBL2331221, “Potent elastase inhibitors from cyanobacteria: structural basis and mechanisms mediating cytoprotective and anti-inflammatory effects in bronchial epithelial cells” (J Med Chem, 2013).

Tests used:
[1] = molecular target: Cathepsin S (Homo sapiens) (UniProt P25774); assay: Inhibition of Cathepsin S (unknown origin) using Z-FR-AMC substrate assessed as residual activity at 10 uM incubated for 15 mins prior to substrate addition measured for 2 hrs
Method in brief: (§1)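 Protease panel screen: enzyme and test inhibitor preincubated 15 min in the enzyme's reaction buffer, then substrate added. Reaction followed for 2 h, and activity was taken from the initial linear portion of the progress-curve slope. Enzyme, substrate, buffer and detection conditions for each target are given only in the paper's supporting table.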

Homo sapiens = species on record: Homo sapiens; assay: Inhibition of human pancreatic chymotrypsin assessed as proteolysis using N-succinyl-Ala-Ala-Pro-Phe-p-nitroanilide substrate incubated at 10 uM for 30 mins prior to substrate addition; parameters: scale not given: the % may be the effect or the level left
Method in brief: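 Pancreatic chymotrypsin, bovine at 100 μg/mL or human at 50 μg/mL; reaction buffer, enzyme and inhibitor (DMSO) incubated 30 min at room temperature, then substrate added (bovine: N-succinyl-Gly-Gly-Phe-pNA; human: N-succinyl-Ala-Ala-Pro-Phe-pNA). Absorbance read at 405 nm; activity from reaction slope relative to solvent control.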

Coagulation factor XI = Coagulation factor XI (Homo sapiens, UniProt P03951); assay: Inhibition of Factor-11a (unknown origin) using (Boc-Glu(OBzl)-Ala-Arg)-MCA substrate incubated for 15 mins prior to substrate addition measured for 2 hrs; method in brief: as §1
[2] = molecular target: Cathepsin K (Homo sapiens) (UniProt P43235); assay: Inhibition of Cathepsin K (unknown origin) using Z-GPR-AMC substrate assessed as residual activity at 10 uM incubated for 15 mins prior to substrate addition measured for 2 hrs; method in brief: as §1
[3] = molecular target: Beta-secretase 1 (Homo sapiens) (UniProt P56817); assay: Inhibition of BACE1 (unknown origin) using MCA-SEVNLDAEFRK(Dnp)-RR-NH2 substrate assessed as residual activity at 10 uM incubated for 15 mins prior to substrate addition measured for 2 hrs; method in brief: as §1
[4] = molecular target: Cathepsin G (Homo sapiens) (UniProt P08311); assay: Inhibition of Cathepsin G (unknown origin) using Suc-AAPF-AMC substrate assessed as residual activity at 10 uM incubated for 15 mins prior to substrate addition measured for 2 hrs; method in brief: as §1
[5] = molecular target: Tissue-type plasminogen activator (Homo sapiens) (UniProt P00750); assay: Inhibition of tPA (unknown origin) using Z-GPR-AMC substrate assessed as residual activity at 10 uM incubated for 15 mins prior to substrate addition measured for 2 hrs
Method in brief: (§2)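 Protease panel screen: enzyme and inhibitor preincubated 15 min in reaction buffer, then substrate added; reaction followed for 2 h and the initial linear part of the progress curve used for activity. Enzyme, substrate, buffer and detection details are given only in a supporting table.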

[6] = molecular target: Cathepsin L2 (Homo sapiens) (UniProt O60911); assay: Inhibition of Cathepsin V (unknown origin) using Z-FR-AMC substrate assessed as residual activity at 10 uM incubated for 15 mins prior to substrate addition measured for 2 hrs; method in brief: as §1
[7] = molecular target: Dipeptidyl peptidase 8 (Homo sapiens) (UniProt Q6V1X1); assay: Inhibition of DPP8 (unknown origin) using H-GP-AMC substrate assessed as residual activity at 10 uM incubated for 15 mins prior to substrate addition measured for 2 hrs; method in brief: as §1
Papain (Carica papaya) = Papain (Carica papaya) (UniProt P00784); assay: Inhibition of papaya Papain using Z-FR-AMC substrate assessed as residual activity at 10 uM incubated for 15 mins prior to substrate addition measured for 2 hrs; method in brief: as §2
[8] = Inhibition of Hepatitis C virus NS3/4A protease using Anaspec EnzoLyte substrate incubated for 15 mins prior to substrate addition measured for 2 hrs; parameters: species or system Hepacivirus hominis; method in brief: as §1
[9] = molecular target: Disintegrin and metalloproteinase domain-containing protein 9 (Homo sapiens) (UniProt Q13443); assay: Inhibition of ADAM9 (unknown origin) using MCA-PLAQAV-Dpa-RSSSR-[…] substrate assessed as residual activity at 10 uM incubated for 15 mins prior to substrate addition measured for 2 hrs; method in brief: as §1
[10] = Inhibition of human pancreatic Chymotrypsin using Suc-AAPF-pNa substrate incubated for 15 mins prior to substrate addition measured for 2 hrs; method in brief: as §2
[11] = molecular target: Matrix metalloproteinase-14 (Homo sapiens) (UniProt P50281); assay: Inhibition of MMP14 (unknown origin) using (5-FAM/QXLTM) FRET peptide substrate assessed as residual activity at 10 uM incubated for 15 mins prior to substrate addition measured for 2 hrs; method in brief: as §1
[12] = molecular target: Caspase-10 (Homo sapiens) (UniProt Q92851); assay: Inhibition of Caspase 10 (unknown origin) using Ac-LEHD-AMC substrate assessed as residual activity at 10 uM incubated for 15 mins prior to substrate addition measured for 2 hrs; method in brief: as §1
[13] = Inhibition of human pancreatic chymotrypsin assessed as proteolysis using N-succinyl-Ala-Ala-Pro-Phe-p-nitroanilide substrate incubated for 30 mins prior to substrate addition
Chymase = Chymase (Homo sapiens, UniProt P23946); assay: Inhibition of Chymase (unknown origin) using Suc-AAPF-AMC substrate incubated for 15 mins prior to substrate addition measured for 2 hrs; method in brief: as §1
[14] = molecular target: Disintegrin and metalloproteinase domain-containing protein 17 (Homo sapiens) (UniProt P78536); assay: Inhibition of TACE (unknown origin) using MCA-PLAQAV-Dpa-RSSSR-NH2 substrate assessed as residual activity at 10 uM incubated for 15 mins prior to substrate addition measured for 2 hrs; method in brief: as §2
[15] = molecular target: Stromelysin-2 (Homo sapiens) (UniProt P09238); assay: Inhibition of MMP10 (unknown origin) using (5-FAM/QXLTM) FRET peptide substrate assessed as residual activity at 10 uM incubated for 15 mins prior to substrate addition measured for 2 hrs; method in brief: as §1
Sequence of Stromelysin-2 (Homo sapiens) (P09238 99-476 limits assumed): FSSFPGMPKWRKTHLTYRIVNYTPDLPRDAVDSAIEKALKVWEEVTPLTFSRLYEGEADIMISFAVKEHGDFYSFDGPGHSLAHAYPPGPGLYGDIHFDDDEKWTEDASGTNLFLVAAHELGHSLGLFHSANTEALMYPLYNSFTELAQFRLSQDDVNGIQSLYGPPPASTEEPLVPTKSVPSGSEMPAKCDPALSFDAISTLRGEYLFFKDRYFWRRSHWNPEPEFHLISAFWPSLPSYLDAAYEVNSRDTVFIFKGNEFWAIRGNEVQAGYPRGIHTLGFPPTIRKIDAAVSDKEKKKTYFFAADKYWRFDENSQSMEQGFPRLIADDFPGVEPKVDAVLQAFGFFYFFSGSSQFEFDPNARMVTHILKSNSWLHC

Sequence of Caspase-10 (Homo sapiens) (Q92851 220-415 limits assumed): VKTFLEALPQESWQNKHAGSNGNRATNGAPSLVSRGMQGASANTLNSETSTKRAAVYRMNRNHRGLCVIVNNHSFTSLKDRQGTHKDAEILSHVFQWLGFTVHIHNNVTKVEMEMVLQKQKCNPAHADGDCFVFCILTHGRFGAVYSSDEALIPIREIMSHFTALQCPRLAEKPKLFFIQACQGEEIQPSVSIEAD
Sequence of Caspase-10 (Homo sapiens) (Q92851 416-521 limits assumed): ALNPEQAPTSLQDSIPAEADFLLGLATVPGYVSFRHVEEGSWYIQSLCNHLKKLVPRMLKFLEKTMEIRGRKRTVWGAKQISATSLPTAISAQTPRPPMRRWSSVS
Sequence of Coagulation factor XI (P03951 19-387 limits assumed): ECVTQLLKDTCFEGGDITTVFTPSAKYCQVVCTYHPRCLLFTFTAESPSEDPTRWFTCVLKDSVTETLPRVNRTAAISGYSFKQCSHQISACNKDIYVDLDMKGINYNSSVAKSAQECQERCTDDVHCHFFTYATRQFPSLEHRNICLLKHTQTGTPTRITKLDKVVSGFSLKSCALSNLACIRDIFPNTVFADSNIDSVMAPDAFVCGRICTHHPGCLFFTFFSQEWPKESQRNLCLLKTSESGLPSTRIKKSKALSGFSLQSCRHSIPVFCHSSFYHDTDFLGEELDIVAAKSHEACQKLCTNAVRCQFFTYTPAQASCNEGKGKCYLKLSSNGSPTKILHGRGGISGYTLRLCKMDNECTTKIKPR
Sequence of Coagulation factor XI (P03951 388-625 limits assumed): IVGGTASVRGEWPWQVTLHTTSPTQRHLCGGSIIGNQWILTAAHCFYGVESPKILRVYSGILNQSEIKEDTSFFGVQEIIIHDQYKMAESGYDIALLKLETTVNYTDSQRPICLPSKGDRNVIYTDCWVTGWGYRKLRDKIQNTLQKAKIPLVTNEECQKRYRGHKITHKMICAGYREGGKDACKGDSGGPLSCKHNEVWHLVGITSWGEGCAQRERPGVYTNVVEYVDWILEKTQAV
Sequence of Cathepsin G (Homo sapiens) (P08311 whole entry): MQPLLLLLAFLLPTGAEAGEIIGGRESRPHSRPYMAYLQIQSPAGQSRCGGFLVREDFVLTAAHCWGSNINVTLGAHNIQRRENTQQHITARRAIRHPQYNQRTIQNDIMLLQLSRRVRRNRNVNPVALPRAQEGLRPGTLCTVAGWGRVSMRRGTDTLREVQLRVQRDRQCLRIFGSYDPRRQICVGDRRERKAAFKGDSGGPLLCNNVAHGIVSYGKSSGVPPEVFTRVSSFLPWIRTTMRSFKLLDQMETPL
Sequence of Cathepsin S (Homo sapiens) (P25774 115-331 limits assumed): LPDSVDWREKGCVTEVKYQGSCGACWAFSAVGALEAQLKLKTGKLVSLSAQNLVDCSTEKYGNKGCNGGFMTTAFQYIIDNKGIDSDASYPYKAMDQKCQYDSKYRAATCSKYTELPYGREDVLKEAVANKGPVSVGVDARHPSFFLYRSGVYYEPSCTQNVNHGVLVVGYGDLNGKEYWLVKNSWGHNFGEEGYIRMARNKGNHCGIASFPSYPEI
Sequence of Beta-secretase 1 (Homo sapiens) (P56817 whole entry): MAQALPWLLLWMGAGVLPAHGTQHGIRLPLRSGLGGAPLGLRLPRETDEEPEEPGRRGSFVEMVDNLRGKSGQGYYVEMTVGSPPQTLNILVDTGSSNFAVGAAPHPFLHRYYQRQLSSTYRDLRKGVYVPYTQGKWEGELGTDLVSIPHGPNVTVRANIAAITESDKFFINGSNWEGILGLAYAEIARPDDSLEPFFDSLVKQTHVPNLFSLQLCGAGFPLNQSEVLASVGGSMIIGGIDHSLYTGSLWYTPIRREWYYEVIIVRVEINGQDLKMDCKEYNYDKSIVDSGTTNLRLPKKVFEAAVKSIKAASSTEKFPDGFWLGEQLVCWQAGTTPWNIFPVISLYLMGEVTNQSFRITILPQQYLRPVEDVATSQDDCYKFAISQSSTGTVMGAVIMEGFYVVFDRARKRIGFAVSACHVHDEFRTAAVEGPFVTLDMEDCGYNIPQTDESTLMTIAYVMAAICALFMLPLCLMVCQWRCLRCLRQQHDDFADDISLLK
Sequence of Papain (Carica papaya) (P00784 whole entry): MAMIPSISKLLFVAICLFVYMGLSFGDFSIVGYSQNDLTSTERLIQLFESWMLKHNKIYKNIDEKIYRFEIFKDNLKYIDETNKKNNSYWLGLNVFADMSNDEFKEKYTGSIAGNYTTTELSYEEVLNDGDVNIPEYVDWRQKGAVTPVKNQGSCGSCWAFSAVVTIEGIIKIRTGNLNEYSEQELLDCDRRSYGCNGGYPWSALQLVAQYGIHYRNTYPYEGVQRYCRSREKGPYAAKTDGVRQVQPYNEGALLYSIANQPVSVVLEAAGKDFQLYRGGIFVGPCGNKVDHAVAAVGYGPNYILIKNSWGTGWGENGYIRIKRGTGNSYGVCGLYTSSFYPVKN
Sequence of Disintegrin and metalloproteinase domain-containing protein 9 (Homo sapiens) (Q13443 whole entry, the tested form may be a part): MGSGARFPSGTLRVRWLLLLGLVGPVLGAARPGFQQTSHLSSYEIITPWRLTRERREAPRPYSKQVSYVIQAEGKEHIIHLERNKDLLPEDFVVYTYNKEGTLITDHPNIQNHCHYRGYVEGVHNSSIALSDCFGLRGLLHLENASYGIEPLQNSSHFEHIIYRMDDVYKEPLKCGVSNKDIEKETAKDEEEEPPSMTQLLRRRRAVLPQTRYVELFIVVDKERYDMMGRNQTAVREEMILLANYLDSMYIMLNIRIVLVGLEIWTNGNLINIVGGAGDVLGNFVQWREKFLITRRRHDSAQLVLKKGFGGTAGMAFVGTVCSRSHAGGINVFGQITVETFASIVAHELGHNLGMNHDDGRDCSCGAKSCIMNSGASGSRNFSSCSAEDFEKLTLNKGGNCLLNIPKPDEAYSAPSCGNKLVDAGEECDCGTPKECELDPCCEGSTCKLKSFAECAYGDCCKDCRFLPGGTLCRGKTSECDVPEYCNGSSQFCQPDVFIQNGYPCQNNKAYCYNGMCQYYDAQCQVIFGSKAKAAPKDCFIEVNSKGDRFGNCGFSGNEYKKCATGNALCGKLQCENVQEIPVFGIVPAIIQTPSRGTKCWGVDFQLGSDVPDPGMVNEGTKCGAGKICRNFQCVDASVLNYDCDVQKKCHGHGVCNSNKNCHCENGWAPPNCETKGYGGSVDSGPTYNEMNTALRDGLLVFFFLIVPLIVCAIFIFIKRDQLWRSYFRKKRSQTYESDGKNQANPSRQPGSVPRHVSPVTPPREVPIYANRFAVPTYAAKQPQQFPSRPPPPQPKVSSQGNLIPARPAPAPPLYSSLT
Sequence of Cathepsin L2 (Homo sapiens) (O60911 whole entry): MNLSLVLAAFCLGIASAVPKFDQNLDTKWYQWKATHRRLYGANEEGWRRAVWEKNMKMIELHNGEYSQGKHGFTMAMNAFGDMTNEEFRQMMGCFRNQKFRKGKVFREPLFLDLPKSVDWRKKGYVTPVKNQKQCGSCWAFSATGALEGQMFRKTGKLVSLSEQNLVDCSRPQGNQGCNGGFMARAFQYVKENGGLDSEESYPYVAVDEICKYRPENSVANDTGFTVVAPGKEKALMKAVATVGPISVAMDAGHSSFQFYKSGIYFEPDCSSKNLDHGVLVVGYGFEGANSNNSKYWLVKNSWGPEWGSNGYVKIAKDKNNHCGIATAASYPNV
Sequence of Disintegrin and metalloproteinase domain-containing protein 17 (Homo sapiens) (P78536 whole entry, the tested form may be a part): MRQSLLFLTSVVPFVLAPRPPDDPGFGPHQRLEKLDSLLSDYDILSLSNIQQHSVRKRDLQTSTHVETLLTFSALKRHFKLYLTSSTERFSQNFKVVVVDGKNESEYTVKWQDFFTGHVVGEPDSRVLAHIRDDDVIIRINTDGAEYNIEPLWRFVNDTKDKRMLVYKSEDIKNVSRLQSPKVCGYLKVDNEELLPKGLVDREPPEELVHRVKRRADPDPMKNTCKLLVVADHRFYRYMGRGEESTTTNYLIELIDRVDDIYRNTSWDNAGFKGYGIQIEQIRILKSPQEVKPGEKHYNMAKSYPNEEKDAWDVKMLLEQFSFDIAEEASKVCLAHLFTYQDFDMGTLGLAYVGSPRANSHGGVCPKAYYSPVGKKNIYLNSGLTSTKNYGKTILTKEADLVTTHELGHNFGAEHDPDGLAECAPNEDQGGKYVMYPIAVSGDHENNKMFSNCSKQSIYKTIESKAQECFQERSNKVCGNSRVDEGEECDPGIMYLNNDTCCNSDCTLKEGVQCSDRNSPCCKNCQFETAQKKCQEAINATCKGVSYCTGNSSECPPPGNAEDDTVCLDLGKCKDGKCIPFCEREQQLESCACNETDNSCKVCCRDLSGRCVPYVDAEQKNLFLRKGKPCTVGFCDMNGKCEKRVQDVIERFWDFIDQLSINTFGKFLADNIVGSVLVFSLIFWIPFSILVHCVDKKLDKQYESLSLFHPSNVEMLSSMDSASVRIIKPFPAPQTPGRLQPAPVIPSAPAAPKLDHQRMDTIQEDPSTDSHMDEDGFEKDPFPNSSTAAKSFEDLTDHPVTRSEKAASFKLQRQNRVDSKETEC
Sequence of Cathepsin K (Homo sapiens) (P43235 whole entry): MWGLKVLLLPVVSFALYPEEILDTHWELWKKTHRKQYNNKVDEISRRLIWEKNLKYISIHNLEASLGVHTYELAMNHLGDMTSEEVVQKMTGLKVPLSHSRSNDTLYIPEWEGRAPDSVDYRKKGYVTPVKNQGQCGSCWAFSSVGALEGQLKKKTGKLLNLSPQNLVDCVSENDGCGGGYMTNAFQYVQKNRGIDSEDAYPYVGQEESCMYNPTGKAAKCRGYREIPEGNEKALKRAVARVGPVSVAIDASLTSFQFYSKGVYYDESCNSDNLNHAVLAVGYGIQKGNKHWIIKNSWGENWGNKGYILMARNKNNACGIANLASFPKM

**Q.** Which Activity [1] does the source give for `C/C=C1\NC(=O)[C@@H](NC(=O)[C@@H](NC(=O)[C@@H](COS(=O)(=O)[O-])OC)C(C)C)[C@@H](C)OC(=O)[C@H]([C@H](C)CC)NC(=O)[C@H](Cc2ccccc2)N(C)C(=O)[C@H](Cc2ccccc2)N2C(=O)[C@H](CC[C@H]2O)NC1=O.[Na+]` [Symplostatin 5] here?
**A.** The Activity was 100%.

**Q.** And the Activity (Homo sapiens)?
**A.** Its Activity is 53.4%.

**Q.** And the IC50 (Coagulation factor XI)?
**A.** Its IC50 is less than 10 µM.

**Q.** What about the Activity [2] of the same compound?
**A.** Its Activity is 100%.

**Q.** What about the Activity [3] of the same compound?
**A.** Its Activity is 100%.

**Q.** And the Activity [4]?
**A.** The Activity was 50%.

**Q.** What about the Activity [5] of the same compound?
**A.** The Activity was 100%.

**Q.** And the Activity [6]?
**A.** Its Activity is 100%.

**Q.** What about the Activity [7] of the same compound?
**A.** The Activity was 100%.

**Q.** And the Activity (Papain (Carica papaya))?
**A.** The Activity was 100%.

**Q.** And the pIC50 [8]?
**A.** The pIC50 was greater than 5.

**Q.** What about the Activity [9] of the same compound?
**A.** The Activity was 100%.

**Q.** What about the pIC50 [10] of the same compound?
**A.** Its pIC50 is 6.1.

**Q.** What about the Activity [11] of the same compound?
**A.** Its Activity is 100%.

**Q.** And the Activity [12]?
**A.** Its Activity is 100%.

**Q.** What about the IC50 [13] of the same compound?
**A.** Its IC50 is greater than 10 µM.

**Q.** What about the IC50 (Chymase) of the same compound?
**A.** The IC50 was less than 10 µM.

**Q.** And the Activity [14]?
**A.** The Activity was 100%.

**Q.** And the Activity [15]?
**A.** Its Activity is 100%.
